Results on 1 substance are retold here after paper PMC4416029 (Behavioural Pharmacology, 2015).

Data set [1] relates to mitochondrial β-oxidation. Particulars: ref Visarius et al., 1997; cited from earlier work.
Data set [2] concerns Alzheimer's disease patients. The settings on record: AD of mild or moderate severity, 24 weeks; ref Wischik et al., 2015; cited from earlier work.
Data set [3] concerns wild-type (WT) control mice. The experiment in a line: RotaRod motor performance, WT mice. Particulars: 45 mg/kg oral. It is filed as in vivo, mouse. The essentials:
(§1)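 On a four-lane rat RotaRod, pretreatment trials in week 1 were used for cohort matching. Mice then received 2 weeks of daily oral dosing (Monday–Sunday, 08.00–10.00 h): L66 at 5, 15 or 45 mg/kg, WT at 45 mg/kg only. Post-treatment training in week 4 continued dosing 1 h before the first trial. Time to fall was recorded over 12 trials. Learning was scored as trial 12 minus trial 1, and memory as pretreatment versus post-treatment trial 1.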
On the technique in general: In the rotarod test animals must keep their balance on a rotating rod.

The nature of data set [4]: Body weight over 8 weeks of oral treatment, L1 and WT mice. It is filed as in vivo, mouse. The settings on record: over 8 weeks of oral administration; identical in WT and L1 cohorts; drug exposure did not differ from vehicle.
A further data set deals with aggregated tau in Line 1 (Homo sapiens, UniProt P10636). The experiment in a line: Immunohistochemical counts of tau-reactive neurons. The data set is classed as in vivo, mouse. The settings on record: L1 mice, 45 mg/kg oral, 19 days. In outline: (§2)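 Separate histology cohorts were killed by Euthatal overdose 1 h after the last dose. Brains were removed, paraformaldehyde-fixed and paraffin-embedded. Sixteen 3-μm sections per brain were stained together with WT, L1 and L66 controls, using mAb 7/51 (hybridoma supernatant 1:300) with HRP anti-mouse detection and haematoxylin counterstain. Tau-reactive neurons were counted by region, expressed as ln(count+1) and as percentage reduction versus zero dose.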
Chain of aggregated tau in Line 1 (P10636 613-707): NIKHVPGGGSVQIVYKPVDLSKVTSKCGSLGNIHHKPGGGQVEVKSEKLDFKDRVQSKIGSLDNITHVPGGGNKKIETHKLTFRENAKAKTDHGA

The test system of data set [5] is Line 66 (L66) tau transgenic mice. The data set can be described thus: RotaRod motor performance and motor learning, L66 mice. The data set is classed as in vivo, mouse. In outline:
as §1

Data set [6] relates to Line 1 (L1) tau transgenic mice. The data set can be described thus: Problem-solving task in the water maze. It is filed as in vivo, mouse. In outline:
(§3)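 Mice aged 5 months (L1 and WT) received 15 or 45 mg/kg by oral gavage for 5 weeks (Monday–Friday), with dosing continued during testing 1 h before the first trial. Cued training lasted 4 days at 4 trials/day in a 1.5 m pool with water at 21±1°C, curtains drawn and a flagged platform moved daily among 20 sites. Each trial allowed 60 s, with a 2 s stay and a 10-min intertrial interval. Path length and swim speed were video-tracked.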

Data set [7] is described as follows: Body weight during 19-day treatment, L66 and WT mice. The data set is classed as in vivo, mouse. The settings on record: 5–45 mg/kg oral, 19 days, LMTX in this case LMTB.
The next data set addresses aggregated tau in L66 (Homo sapiens, UniProt P10636, G652D/P618S). The data set can be described thus: Immunohistochemical counts of tau-reactive neurons. The data set is classed as in vivo, mouse. The settings on record: L66 heterozygous, 8–9 months, MTC 45 mg/kg (35.1 mg MT/kg), 3 weeks. The essentials: as §2
Data set [8] is described as follows: Measurement of methylthioninium levels in the brain of L66 mice. It is filed as in vivo, mouse.
For the next data set, the system named is L1 mice. The data set can be described thus: Behavioural reactions observed on treatment, L1 histology cohorts. The data set is classed as in vivo, mouse. Particulars: 75 mg/kg oral, transient.
The subject of data set [9] is wild-type (WT) control mice. The experiment in a line: Visible platform task in the water maze, WT mice. It is filed as in vivo, mouse. In outline:
as §3

Chain of aggregated tau in L66 (P10636 1-441 isoform P10636-8 P301S/G335D): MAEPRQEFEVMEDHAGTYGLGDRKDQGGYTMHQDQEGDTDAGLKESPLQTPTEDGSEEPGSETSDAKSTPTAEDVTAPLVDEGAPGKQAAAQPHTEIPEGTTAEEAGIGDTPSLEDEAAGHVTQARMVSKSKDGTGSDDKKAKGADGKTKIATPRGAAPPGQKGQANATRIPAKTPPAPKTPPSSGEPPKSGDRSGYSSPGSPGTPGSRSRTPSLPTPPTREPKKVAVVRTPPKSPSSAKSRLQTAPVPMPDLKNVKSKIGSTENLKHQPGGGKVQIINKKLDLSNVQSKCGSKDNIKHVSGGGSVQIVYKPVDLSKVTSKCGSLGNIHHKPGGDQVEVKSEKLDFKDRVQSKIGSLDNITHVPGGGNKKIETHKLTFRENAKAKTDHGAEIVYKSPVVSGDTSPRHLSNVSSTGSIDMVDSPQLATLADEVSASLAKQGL

As for “3,7-bis(dimethylamino)phenothiazin-5-ylium chloride [MTC]”, in [1], the “concentration for enhancement of mitochondrial β-oxidation” value is 0.3 µmol/L. Further, the “minimum effective dose at clinical and molecular imaging endpoints” value in data set [2] is given as 138 mg MT/day. Also, the “effect on post-treatment RotaRod performance vs vehicle” value is reported as “did not affect the performance” in [3], “significant benefit” in data set [5] (5 mg/kg oral) and “significant benefit” in [5] (15 mg/kg oral). Besides, in data set [4], the weight loss was 15–20%. Also, the “reduction in tau-reactive neurons, subiculum” value at aggregated tau in Line 1 is 83%. In addition, in [5] (all doses (5, 15, 45 mg/kg)), the “effect on motor learning (difference between trial 1 and trial 12)” value is listed as “full recovery of motor learning”. In addition, the “lowest effective dose, correction of motor learning on RotaRod” value in data set [5] (oral, 19 days (5 mg/kg of compound)) was 4 mg MT/kg. Also, the “effect on swim speed” value in data set [6] (L1 and WT mice, 15 and 45 mg/kg oral, visible platform task) is reported as “did not alter the velocity”. Besides, the “effect on mean number of trials to criterion (three spatial problems)” value was “longer training required to meet criterion” in data set [6] (L1 mice, 15 mg/kg oral) and “impairment was reversed” in data set [6] (L1 mice, 45 mg/kg oral). In addition, the “effect on path length to visible platform” value in data set [6] (L1 mice, 15 and 45 mg/kg oral, 4 days cued training) is “No drug effect”; in [9] (15 mg/kg oral) it was “improvement”; in [9] (45 mg/kg oral) it was “did not differ from controls”. The “dose required to produce benefit in spatial problem-solving water maze task” value in data set [6] (L1 mice, oral, 8 weeks, dose as weight of compound) turned out to be 45 mg/kg. Moreover, in data set [7], the “effect on body weight compared with vehicle controls” value was “dose-dependent weight loss”. Further, the “percentage reduction in counts compared with zero dose, mean over region” value at aggregated tau in L66 is 44%. For the same substance, in data set [8] (5 or 15 mg/kg, LMTX in this case LMTB), the “brain MT concentration with evidence of plateauing of RotaRod performance” value worked out at 0.6 mmol/L. Also, the “mean brain concentration of total MT” value in [8] (lowest effective dose (4 mg MT/kg), oral) was found to be 150 ± 10 nM. Also, in the data set with L1 mice, the behavioural reactions entry is reported as “hunched posture, low activity, piloerection”.
